Laboratory results reported in ChEMBL document CHEMBL1123247, “Nucleoside conjugates. 7. Synthesis and antitumor activity of 1-beta-D-arabinofuranosylcytosine conjugates of ether lipids” (J Med Chem, 1986).

How the values were obtained:
Format in all cases: functional, Mus musculus
L1210 [1] = test: Antitumor activity against the ic implanted L1210 lymphoid leukemia in mice expressed as optimal dose (1-5qd treatment schedule) required to produce greatest increase in life span was determined
Outline: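 DBA/2J mice, groups of 6 (26-32 g), got 1 × 10^5 L1210 cells ic on day 0. Dosing was ip starting 24 h later, as a sonicated solution or suspension in 0.9% NaCl with 0.5% Tween-80, over a wide dose range. Mice were followed daily until death. Median survival T/C was taken from survivors per NCI protocols, and ILS = (T/C − 1) × 100. Active range means doses giving ILS ≥25%; optimal dose means greatest ILS.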

L1210 [2] = test: Antitumor activity against the ip implanted L1210 leukemia in mice expressed as optimal dose (1-5qd treatment schedule) required to produce greatest increase in life span was determined
Outline: (§1)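 DBA/2J mice, groups of 6 (23-28 g), were inoculated ip with 1 × 10^6 L1210 cells on day 0. Dosing was ip from 24 h, in 0.9% NaCl with 0.5% Tween-80 (sonicated solution or suspension). Mice were observed daily until death or day 45. Median survival T/C followed NCI protocols, and ILS = (T/C − 1) × 100. Active range means doses giving ILS ≥25%; optimal dose means greatest ILS.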

L1210 [3] = test: Antitumor activity against the ip implanted L1210 leukemia in mice expressed as optimal dose (1 qd treatment schedule) required to produce greatest increase in life span was determined; outline: as §1
L1210 [4] = test: Antitumor activity was determined against the ip implanted L1210 leukemia in mice by change in […] at 400 mg/kg (treatment of 1qd schedule) dosage; conditions: route intraperitoneal
Outline: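 DBA/2J mice, 6 per group (wt 23-28 g), inoculated ip with 1×10^6 L1210 cells on day 0. Treatment was given ip in 0.9% NaCl with 0.5% Tween-80, starting 24 h later. Weight change was taken on day 8. Mice were observed daily until death or 45 days. Median survival T/C and %ILS = (T/C − 1) × 100 came from survivors per NCI protocols, and 45-day survivors were counted.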

L1210 [5] = test: Antitumor activity was determined against the ip implanted L1210 leukemia in mice by 45-day survivors in mice at 400 mg/kg (treatment of 1qd schedule) dosage; conditions: route intraperitoneal
Outline: (§2)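 DBA/2J mice in groups of 6 (wt 23-28 g) were inoculated ip with 1×10^6 L1210 cells on day 0. Dosing was ip from 24 h, in 0.9% NaCl with 0.5% Tween-80 (conjugates sonicated), across a range of doses. Mice were observed daily until death or 45 days. Median T/C was computed from survivors per NCI protocols, and ILS = (T/C − 1)×100.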

L1210 [6] = test: Antitumor activity was determined against the ip implanted L1210 leukemia in mice by percent increase in life span at 400 mg/kg (treatment of 1qd schedule) dosage; conditions: route intraperitoneal; outline: as §2
P388 [7] = test: Antitumor activity was determined against the ip implanted P388 leukemia in mice by percent median survival rate (treated/control) at 133 mg/kg (treatment of 1,5,9qd schedule) dosage; >45.0/11.0; conditions: route intraperitoneal
Outline: (§3)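 DBA/2J mice, 23-33 g, in groups of 6, were inoculated ip with 1×10^6 P388 cells on day 0. Dosing was ip from 24 h on the stated schedules, in 0.9% NaCl with 0.5% Tween-80 (sonicated solution or suspension). Survival was followed daily until death or 45 days. Median T/C was calculated from survivors per NCI protocols, with ILS = (T/C − 1) × 100.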

P388 [8] = test: Antitumor activity was determined against the ip implanted P388 leukemia in mice by change in […] at 133 mg/kg (treatment of 1,5,9qd schedule) dosage; conditions: route intraperitoneal
Outline: (§4)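 P388 leukemia, 1×10^6 cells implanted ip on day 0 into DBA/2J mice, groups of 6 (wt 23-33 g). Dosing ip started 24 h post-inoculation, vehicle 0.9% NaCl containing 0.5% Tween-80. Animals were observed daily until death or 45 days. Outputs were weight change, median survival T/C from survivors per NCI protocols, and %ILS = (T/C − 1) × 100.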

P388 [9] = test: Antitumor activity was determined against the ip implanted P388 leukemia in mice by percent increase in life span at 133 mg/kg (treatment of 1,5,9qd schedule) dosage; conditions: route intraperitoneal; outline: as §3
P388 [10] = test: Antitumor activity was determined against the ip implanted P388 leukemia in mice by 45-day survivors in mice at 133 mg/kg (treatment of 1,5,9qd schedule) dosage; conditions: route intraperitoneal; outline: as §3
P388 [11] = test: Antitumor activity against the ip implanted P388 leukemia in mice expressed as optimal dose (1,5,9qd treatment schedule) required to produce greatest increase in life span was determined; design: unit: mg/kg
Outline: (§5)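 P388 leukemia: 1 × 10^6 cells were given ip on day 0 to DBA/2J mice, groups of 6 (23-33 g). Treatment was ip from 24 h after inoculation, vehicle 0.9% NaCl with 0.5% Tween-80. Mice were observed daily until death or 45 days. Median survival T/C was calculated from survivors per NCI protocols, and ILS = (T/C − 1) × 100. Active range means doses giving ILS ≥25%; optimal dose means greatest ILS.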

P388 [12] = test: (§6) Antitumor activity against the ip implanted P388 leukemia in mice expressed as optimal dose (1-5qd treatment schedule) required to produce greatest increase in life span was determined; outline: as §5
P388 [13] = test: Antitumor activity against the ip implanted P388 leukemia in mice expressed as optimal dose (1 qd treatment schedule) required to produce greatest increase in life span was determined; outline: as §5
P388 [14] = test: Antitumor activity was determined against the ip implanted P388 leukemia in mice by percent increase in life span at 500 mg/kg (treatment of 1qd schedule) dosage; conditions: route intraperitoneal; outline: as §3
P388 [15] = test: Antitumor activity was determined against the ip implanted P388 leukemia in mice by 45-day survivors in mice at 500 mg/kg (treatment of 1qd schedule) dosage; conditions: route intraperitoneal; outline: as §3
P388 [16] = test: Antitumor activity was determined against the ip implanted P388 leukemia in mice by change in […] at 500 mg/kg (treatment of 1qd schedule) dosage; conditions: route intraperitoneal; outline: as §4
P388 [17] = test: Antitumor activity was determined against the ip implanted P388 leukemia in mice by percent increase in life span at 60 mg/kg (1-5qd treatment schedule) dosage; conditions: route intraperitoneal; outline: as §3
P388 [18] = test: Antitumor activity was determined against the ip implanted P388 leukemia in mice by 45-day survivors in mice at 60 mg/kg (1-5qd treatment schedule) dosage; conditions: route intraperitoneal; outline: as §3
P388 [19] = test: Antitumor activity against ip implanted P388 leukemia in mice expressed as active dose range (1-5qd treatment schedule) required to produce increase in life span by >25% was determined; Range is 40-80; outline: as §5
P388 [20] = test: Antitumor activity was determined against the ip implanted P388 leukemia in mice by change in […] at 60 mg/kg (1-5qd treatment schedule) dosage; conditions: route intraperitoneal; outline: as §4
P388 [21] = test: Antitumor activity against ip implanted P388 leukemia in mice expressed as active dose range (1 qd treatment schedule) required to produce increase in life span by >25% was determined; Range is 200-500; outline: as §5
P388 [22] = test: as §6; design: unit: mg/kg; outline: as §5
P388 [23] = test: Antitumor activity was determined against the ip implanted P388 leukemia in mice by percent median survival rate (treated/control) at 500 mg/kg (1 qd treatment schedule) dosage; >45.0/11.0; conditions: route intraperitoneal

Row | Structure (SMILES) | Optimal dose (L1210 [1]) [mg] | Optimal dose (L1210 [2]) [mg] | Optimal dose (L1210 [3]) [mg/kg/day] | Weight change (L1210 [4]) [g mouse-1] | Survivors (L1210 [5]) | ILS (L1210 [6]) | T/C (P388 [7]) [%] | Weight change (P388 [8]) [g mouse-1] | ILS (P388 [9]) | Survivors (P388 [10]) | Optimal dose (P388 [11]) [mg] | Optimal dose (P388 [12]) [mg] | Optimal dose (P388 [13]) [mg] | ILS (P388 [14]) | Survivors (P388 [15]) | Weight change (P388 [16]) [g mouse-1] | ILS (P388 [17]) | Survivors (P388 [18]) | Active dose range (P388 [19]) [mg/kg/day] | Weight change (P388 [20]) [g mouse-1] | also measured
1 | CCCCCCCCCCCCCCCCOCC(COP(=O)(O)OP(=O)(O)OC[C@H]1O[C@@H](n2ccc(N)nc2=O)[C@@H](O)[C@@H]1O)OC(=O)CCCCCCCCCCCCCCC (mixture of isomers) | 100 | 80 | 400 | 1.47 | 0 | 293 | >45 | -0.25 | >309 | 4 | 133 | 60 | 300 | – | – | – | – | – | – | – | –
2 | Nc1ccn([C@@H]2O[C@H](CO)[C@@H](O)[C@@H]2O)c(=O)n1 [CYTARABINE] | 300 | 200 | 400 | 2.37 | 0 | 19 | – | – | – | – | – | 200 | 500 | 36 | 0 | 0.72 | – | – | – | – | –
3 | CCCCCCCCCCCCCCCCCCOCC(COP(=O)(O)OP(=O)(O)OC[C@H]1O[C@@H](n2ccc(N)nc2=O)[C@@H](O)[C@@H]1O)OC(=O)CCCCCCCCCCCCCCC (mixture of isomers) | – | 100 | 400 | -1 | 0 | 257 | – | – | – | – | 67 | – | 500 | >309 | 4 | -0.07 | 109 | 0 | 40 | -0.12 | Active dose range (P388 [21]): 200 mg/kg/day; Optimal dose (P388 [22]): 60 mg
4 | CCCCCCCCCCCCCCCC(=O)OC[C@H](COP(=O)(O)OP(=O)(O)OC[C@H]1O[C@@H](n2ccc(N)nc2=O)[C@@H](O)[C@@H]1O)OC(=O)CCCCCCCCCCCCCCC | 80 | 40 | 300 | – | – | – | >45 | -1.43 | >309 | 4 | 133 | – | 500 | – | – | – | >309 | 5 | 40 | -1.92 | T/C (P388 [23]): >45%; Active dose range (P388 [21]): 200 mg/kg/day; Optimal dose (P388 [22]): 60 mg
